In ChEMBL document CHEMBL1141358, “Antioxidant phenylpropanoid-substituted epicatechins from Trichilia catigua” (J Nat Prod, 2007):
pIC50: −log10 of the molar value. Activity calls are given as the source filed them. No cut-off for these calls is given here.

Columns and labels:
[1] = DPPH radical scavenging activity; format: functional
In short: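 Samples dissolved in EtOH and diluted to 500, 100, 50 and 10 µg/mL (concentrations before mixing). Each 20 µL aliquot was mixed immediately with 180 µL DPPH, with an EtOH blank. After 20 min, A517 was read. Scavenging was taken as the fall in DPPH absorbance relative to a sample-free DPPH control. IC50 was interpolated from concentration-inhibition curves as the mean of triplicates.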

[2] = test system: PC-12; assay: Neurotrophic effect in rat PC12 cells; format: functional, cell-based
In short: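 PC12 cells without NGF were exposed to test compounds at 1–100 µM and examined for neurotrophic activity.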

[3] = test system: PC-12; assay: Neurotrophic effect in rat NGF-induced PC12 cells upto 100 uM; format: functional, cell-based
In short: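 PC12 cells were co-treated with NGF and test compounds at 1–100 µM, then checked for neurotrophic effects.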

pIC50 [1] | Structure (SMILES) | Activity [2] | Activity [3]
5.00 | Oc1cc(O)c2c(c1)O[C@H](c1ccc(O)c(O)c1)[C@@H](O)C2 [CATECHIN] | – | –
5.15 | COC(=O)C[C@@H]1c2cc(O)c(O)cc2Oc2cc(O)c3c(c21)O[C@H](c1ccc(O)c(O)c1)[C@H](O)C3 [CATIGUANIN A] | inactive | inactive
5.17 | COC(=O)C[C@H]1c2cc(O)c(O)cc2Oc2cc(O)c3c(c21)O[C@H](c1ccc(O)c(O)c1)[C@H](O)C3 [CATIGUANIN B] | – | –
5.03 | O=C1C[C@@H](c2ccc(O)c(O)c2)c2c(cc(O)c3c2O[C@H](c2ccc(O)c(O)c2)[C@H](O)C3)O1 [CINCHONAIN IA] | inactive | inactive
5.29 | O=C1C[C@H](c2ccc(O)c(O)c2)c2c(cc(O)c3c2O[C@H](c2ccc(O)c(O)c2)[C@H](O)C3)O1 [CINCHONAIN IB] | – | –
5.60 | O=C1C[C@H](c2ccc(O)c(O)c2)c2c(O)cc3c(c2O1)C[C@@H](O)[C@@H](c1ccc(O)c(O)c1)O3 [CINCHONAIN IC] | – | –
5.64 | O=C1C[C@@H](c2ccc(O)c(O)c2)c2c(O)cc3c(c2O1)C[C@@H](O)[C@@H](c1ccc(O)c(O)c1)O3 [CINCHONAIN ID] | – | –
